Reference: paper PMC6923798 (Bioorganic chemistry, 2018)

Key:
T-47D = assay: NCI in vitro five dose anticancer assay; format: cell-based, human; conditions: 48 h
KM12 = assay: NCI in vitro five dose anticancer assay; format: cell-based, human
MDA-MB231/ATCC = assay: NCI in vitro five dose anticancer assay; format: cell-based, human
U251 = assay: NCI in vitro five dose anticancer assay; format: cell-based, human
HS 578T = assay: NCI in vitro five dose anticancer assay; format: cell-based, human; conditions: 48 h
IGROV1 = assay: NCI in vitro five dose anticancer assay; format: cell-based, human
[1] = test system: full NCI panel of 60 cell lines; assay: NCI in vitro one dose anticancer assay; format: cell-based, human; conditions: 48 h
Outline: (§1)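 NCI protocol. Test compound added once at 10−5 M to ~60 human tumour lines from nine subpanels. Incubated 48 h at 37 °C, 5% CO2, 95% air, 100% relative humidity. Endpoint by sulforhodamine B protein staining with spectrophotometric absorbance. Growth of treated cells reported as percent of untreated cells.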

UACC-62 = assay: NCI in vitro five dose anticancer assay; format: cell-based, human
HL-60(TB) = assay: NCI in vitro five dose anticancer assay; format: cell-based, human
786–0 = assay: NCI in vitro five dose anticancer assay; format: cell-based, human
NCI-H322M = assay: NCI in vitro five dose anticancer assay; format: cell-based, human; conditions: 48 h
NCI-H460 = assay: NCI in vitro five dose anticancer assay; format: cell-based, human
MDA-MB-468 = assay: NCI in vitro five dose anticancer assay; format: cell-based, human
NCI-H23 = assay: NCI in vitro five dose anticancer assay; format: cell-based, human
K-562 = assay: MTT anti-proliferative assay; format: cell-based, human; conditions: Homo sapiens, K562, 24 h, read-out: IC50 ± SD, K-562
K-562 cell line = assay: NCI in vitro one dose anticancer assay; format: cell-based; conditions: Homo sapiens, K562, 48 h, read-out: % growth inhibition
Outline: as §1

NCI-H226 = assay: NCI in vitro five dose anticancer assay; format: cell-based, human
Jurkat = assay: MTT anti-proliferative assay; format: cell-based, human; conditions: Homo sapiens, Jurkat, 24 h, read-out: IC50 ± SD, Jurkat
RPMI-8226 = assay: NCI in vitro five dose anticancer assay; format: cell-based, human
LOX IMVI = assay: NCI in vitro five dose anticancer assay; format: cell-based, human; conditions: 48 h
SK-MEL-5 = assay: NCI in vitro five dose anticancer assay; format: cell-based, human
SK-MEL-2 = assay: NCI in vitro five dose anticancer assay; format: cell-based, human
TK-10 = assay: NCI in vitro five dose anticancer assay; format: cell-based, human
IL-6 = IL-6 ELISA in K-562 cells; format: cell-based, human
Outline: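 K-562 cells exposed 24 h to vehicle (DMSO), test compound at 10 μM or dexamethasone (positive control). IL-6 secreted into cell-free supernatant quantified by human IL-6 ELISA kit. Expressed as % of vehicle control, mean ± SD of three independent experiments, each in triplicate. Time course: in 12-well plates, medium changed when compound (10 μM) added, and media sampled at 0, 1, 4, 8, 12, 24, 48 h.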

MCF7 = assay: NCI in vitro five dose anticancer assay; format: cell-based, human
HCC-2998 = assay: NCI in vitro five dose anticancer assay; format: cell-based, human
SR = assay: NCI in vitro five dose anticancer assay; format: cell-based, human; conditions: 48 h
MDA-MB-435 = assay: NCI in vitro five dose anticancer assay; format: cell-based, human
HOP-92 = assay: NCI in vitro five dose anticancer assay; format: cell-based, human
c-Src = c-Src (Homo sapiens, UniProt P12931); assay: Src kinase assay; format: biochemical
OVCAR-8 = assay: NCI in vitro five dose anticancer assay; format: cell-based, human

Sequence of c-Src (P12931 whole entry): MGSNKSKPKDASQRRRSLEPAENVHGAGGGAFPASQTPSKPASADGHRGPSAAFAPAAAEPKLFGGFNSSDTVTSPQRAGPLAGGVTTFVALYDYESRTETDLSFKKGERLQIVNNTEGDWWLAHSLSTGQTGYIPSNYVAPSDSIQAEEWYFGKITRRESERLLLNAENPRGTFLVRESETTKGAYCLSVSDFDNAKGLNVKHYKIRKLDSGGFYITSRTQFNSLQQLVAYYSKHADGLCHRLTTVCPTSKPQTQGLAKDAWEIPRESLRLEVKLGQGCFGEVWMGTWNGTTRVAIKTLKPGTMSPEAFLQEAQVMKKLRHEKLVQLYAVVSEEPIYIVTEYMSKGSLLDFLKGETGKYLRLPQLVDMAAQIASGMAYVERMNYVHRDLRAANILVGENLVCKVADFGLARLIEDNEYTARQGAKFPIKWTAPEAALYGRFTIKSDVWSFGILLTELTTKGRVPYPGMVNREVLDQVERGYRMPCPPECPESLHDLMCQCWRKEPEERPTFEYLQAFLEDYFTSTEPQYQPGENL

**Q.** For COc1ccc(C=CC(=O)c2ccc(NC(=O)CSc3nnc(-c4cc(OC)c(OC)c(OC)c4)o3)cc2)cc1 [Compound 8v, N-(4-(3-(4-Methoxyphenyl)acryloyl)phenyl)-2-((5-(3,4,5-trimethoxy-phenyl)-1,3,4-oxadiazol-2-yl)thio)acetamide], which GI50 (T-47D; Homo sapiens, T47D) is on record?
**A.** 2050 nM

**Q.** What about the TGI (T-47D; T-47D, Breast cancer, five dose, SRB) of the same molecule?
**A.** 5080 nM

**Q.** What about the GI50 (KM12; Homo sapiens, KM12, 48 h) of the same molecule?
**A.** 1770 nM

**Q.** What about the TGI (KM12; KM12, Colon Cancer, five dose, 48 h, SRB) of the same molecule?
**A.** 3400 nM

**Q.** What about the GI50 (MDA-MB231/ATCC; Homo sapiens, MDA-MB-231, 48 h) of the same molecule?
**A.** 1820 nM

**Q.** What about the TGI (MDA-MB231/ATCC; MDA-MB231/ATCC, Breast cancer, five dose, 48 h, SRB) of the same molecule?
**A.** 3500 nM

**Q.** What about the GI50 (U251; Homo sapiens, U-251, 48 h) of the same molecule?
**A.** 1680 nM

**Q.** What about the TGI (U251; U251, CNS cancer, five dose, 48 h, SRB) of the same molecule?
**A.** 3180 nM

**Q.** And the TGI (HS 578T; HS 578T, Breast cancer, five dose, SRB)?
**A.** 7760 nM

**Q.** What about the GI50 (HS 578T; Homo sapiens, Hs-578T) of the same molecule?
**A.** 2650 nM

**Q.** What about the GI50 (IGROV1; Homo sapiens, IGROV-1, 48 h) of the same molecule?
**A.** 1540 nM

**Q.** What about the TGI (IGROV1; IGROV1, Ovarian Cancer, five dose, 48 h, SRB) of the same molecule?
**A.** 3750 nM

**Q.** What about the “number of cell lines with complete cell death” value ([1]; 10 μM, SRB) of the same molecule?
**A.** 45

**Q.** And the inhibition at 10 µM ([1]; Homo sapiens, 60 cell, read-out: Mean growth inhibition %)?
**A.** 132%

**Q.** What about the GI50 (UACC-62; Homo sapiens, UACC-62, 48 h) of the same molecule?
**A.** 1730 nM

**Q.** What about the TGI (UACC-62; UACC-62, Melanoma, five dose, 48 h, SRB) of the same molecule?
**A.** 3430 nM

**Q.** And the TGI (HL-60(TB); HL-60(TB), Leukemia, five dose, 48 h, SRB)?
**A.** 4100 nM

**Q.** What about the GI50 (HL-60(TB); Homo sapiens, HL-60, 48 h) of the same molecule?
**A.** 2000 nM

**Q.** And the TGI (786–0; 786–0, Renal Cancer, five dose, 48 h, SRB)?
**A.** 3360 nM

**Q.** What about the GI50 (786–0; Homo sapiens, 786-0, 48 h) of the same molecule?
**A.** 1700 nM

**Q.** What about the GI50 (NCI-H322M; Homo sapiens) of the same molecule?
**A.** 1590 nM

**Q.** What about the TGI (NCI-H322M; Non-Small Cell Lung Cancer, five dose, SRB) of the same molecule?
**A.** 2980 nM

**Q.** And the GI50 (NCI-H460; Homo sapiens, NCI-H460, 48 h)?
**A.** 2000 nM

**Q.** What about the TGI (NCI-H460; NCI-H460, Non-Small Cell Lung Cancer, five dose, 48 h, SRB) of the same molecule?
**A.** 3850 nM

**Q.** What about the GI50 (MDA-MB-468; Homo sapiens, MDA-MB-468, 48 h) of the same molecule?
**A.** 2100 nM

**Q.** And the TGI (MDA-MB-468; MDA-MB-468, Breast cancer, five dose, 48 h, SRB)?
**A.** 5020 nM

**Q.** And the GI50 (NCI-H23; Homo sapiens, NCI-H23, 48 h)?
**A.** 1880 nM

**Q.** What about the TGI (NCI-H23; NCI-H23, Non-Small Cell Lung Cancer, five dose, 48 h, SRB) of the same molecule?
**A.** 3970 nM

**Q.** And the IC50 (K-562)?
**A.** 1950 ± 180 nM

**Q.** What about the inhibition at 10 µM (K-562 cell line) of the same molecule?
**A.** 35.8 to 152%

**Q.** And the GI50 (NCI-H226; Homo sapiens, NCI-H226, 48 h)?
**A.** 2670 nM

**Q.** What about the TGI (NCI-H226; NCI-H226, Non-Small Cell Lung Cancer, five dose, 48 h, SRB) of the same molecule?
**A.** 5690 nM

**Q.** What about the IC50 (Jurkat) of the same molecule?
**A.** 2360 ± 470 nM

**Q.** And the GI50 (RPMI-8226; Homo sapiens, RPMI-8226, 48 h)?
**A.** 1730 nM

**Q.** And the TGI (RPMI-8226; RPMI-8226, Leukemia, five dose, 48 h, SRB)?
**A.** 4310 nM

**Q.** What about the GI50 (LOX IMVI; Homo sapiens) of the same molecule?
**A.** 320 nM

**Q.** What about the TGI (LOX IMVI; Melanoma, five dose, SRB) of the same molecule?
**A.** 1280 nM

**Q.** And the GI50 (SK-MEL-5; Homo sapiens, SK-MEL-5, 48 h)?
**A.** 2140 nM

**Q.** And the TGI (SK-MEL-5; SK-MEL-5, Melanoma, five dose, 48 h, SRB)?
**A.** 5240 nM

**Q.** What about the GI50 (SK-MEL-2; Homo sapiens, SK-MEL-2, 48 h) of the same molecule?
**A.** 1790 nM

**Q.** And the TGI (SK-MEL-2; SK-MEL-2, Melanoma, five dose, 48 h, SRB)?
**A.** 4820 nM

**Q.** And the GI50 (TK-10; Homo sapiens, TK-10, 48 h)?
**A.** 1520 nM

**Q.** What about the TGI (TK-10; TK-10, Renal Cancer, five dose, 48 h, SRB) of the same molecule?
**A.** 3030 nM

**Q.** And the activity at 10 µM (IL-6; Homo sapiens, K562, 24 h, read-out: IL-6 protein levels (% of control))?
**A.** 20%

**Q.** What about the “IL-6 levels after 48 h” value (IL-6; K-562 cells, 10 μM, time course) of the same molecule?
**A.** still downregulated

**Q.** What about the “time of initial downregulation of IL-6 protein levels after treatment” value (IL-6; K-562 cells, 10 μM, time course 0-48 h) of the same molecule?
**A.** 8 h

**Q.** What about the GI50 (MCF7; Homo sapiens, MCF7, 48 h) of the same molecule?
**A.** 1270 nM

**Q.** What about the TGI (MCF7; MCF7, Breast cancer, five dose, 48 h, SRB) of the same molecule?
**A.** 3680 nM

**Q.** What about the TGI (HCC-2998; HCC-2998, Colon Cancer, five dose, 48 h, SRB) of the same molecule?
**A.** 3650 nM

**Q.** What about the GI50 (HCC-2998; Homo sapiens, HCC 2998, 48 h) of the same molecule?
**A.** 1880 nM

**Q.** And the GI50 (SR; Homo sapiens)?
**A.** 1860 nM

**Q.** And the TGI (SR; Leukemia, five dose, SRB)?
**A.** 4010 nM

**Q.** And the GI50 (MDA-MB-435; Homo sapiens, MDA-MB-435, 48 h)?
**A.** 1700 nM

**Q.** What about the TGI (MDA-MB-435; MDA-MB-435, Melanoma, five dose, 48 h, SRB) of the same molecule?
**A.** 3400 nM

**Q.** And the TGI (HOP-92; HOP-92, Non-Small Cell Lung Cancer, five dose, 48 h, SRB)?
**A.** 4230 nM

**Q.** What about the GI50 (HOP-92; Homo sapiens, HOP-92, 48 h) of the same molecule?
**A.** 1930 nM

**Q.** And the IC50 (c-Src)?
**A.** 960 ± 200 nM

**Q.** What about the GI50 (OVCAR-8; Homo sapiens, OVCAR-8, 48 h) of the same molecule?
**A.** 2320 nM

**Q.** What about the TGI (OVCAR-8; OVCAR-8, Ovarian Cancer, five dose, 48 h, SRB) of the same molecule?
**A.** 5730 nM
